Key:
[1] = target: Voltage-gated inwardly rectifying potassium channel KCNH2 (Homo sapiens, UniProt Q12809); assay: Displacement of [3H]-astemizole from human ERG expressed in HEK293 cells after 60 mins by scintillation counting analysis; assay type: cell-based
[2] = Oral bioavailability in Sprague-Dawley rat at 10 mg/kg; assay type: ADME, organism-based; conditions: in vivo
[3] = target: Voltage-gated L-type calcium channel (Rattus norvegicus, UniProt P22002+Q02485+P27732); assay: Binding affinity to rat L-type calcium channel at 1 uM
[4] = Apparent permeability across basolateral to apical side in human Caco2 cells at 10 uM […] by LC/MS/MS analysis; assay type: ADME, cell-based; conditions: Caco-2
Procedure, shortened: (§1)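 Caco-2 monolayer permeability measured in both directions, apical-to-basolateral and basolateral-to-apical. Reported as P_app (×10−⁶ cm/s), given as A−B/B−A pairs.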

[5] = Drug uptake in Sprague-Dawley rat brain at 3 mg/kg, po measured at 1 hr; assay type: ADME, organism-based; conditions: read-out: Drug uptake
Procedure, shortened: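 Rats dosed orally at 3 mg/kg. Brain drug concentration (μM) measured at 1 h post-dose.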

[6] = Volume of distribution at steady state in Sprague-Dawley rat; assay type: ADME, organism-based; conditions: in vivo, read-out: Vdss
[7] = Half life in Sprague-Dawley rat at 1 mg/kg, iv; assay type: ADME, organism-based; conditions: in vivo
Rattus norvegicus [8] = assay: Ex vivo histamine H3 receptor occupancy in Sprague-Dawley rat striatum at 3 mg/kg, po measured at 1 hr by autoradiographic analysis; assay type: functional
Procedure, shortened: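 After a 3 mg/kg oral dose in rats, ex vivo H3 receptor occupancy was determined by autoradiography at 1 h. Values are mean ± SD.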

[9] = Clearance in Sprague-Dawley rat; assay type: ADME, organism-based; conditions: in vivo
[10] = Apparent permeability across apical to basolateral side in human Caco2 cells at 10 uM after 60 mins by LC/MS/MS analysis; assay type: ADME, cell-based; conditions: Caco-2; procedure, shortened: as §1
Rattus norvegicus [11] = species: Rattus norvegicus; assay: Toxicity in rat assessed as phospholipidosis; conditions: in vivo
[12] = Tmax in po dosed human; assay type: ADME, organism-based; conditions: in vivo
Procedure, shortened: (§2)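 Humans given single oral doses. Time to peak plasma concentration and mean t1/2 were determined across the dose range (10–400 mg).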

[13] = Inhibition of CYP450 in human liver microsomes; assay type: ADME
Rattus norvegicus [14] = assay: Ex vivo histamine H3 receptor occupancy in Sprague-Dawley rat striatum at 10 mg/kg, sc by autoradiographic analysis; assay type: functional
Procedure, shortened: (§3)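 Ex vivo H3 receptor occupancy measured after 10 mg/kg subcutaneous dosing in rats. Plasma Cmax was determined in parallel.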

Homo sapiens = species: Homo sapiens; assay: Ex vivo histamine H3 receptor occupancy in human assessed as plasma concentration required to cause maximal receptor occupancy; assay type: functional
Canis familiaris = species: Canis familiaris; assay: Toxicity in dog assessed as phospholipidosis; assay type: organism-based, Canis lupus familiaris; conditions: in vivo
[15] = Metabolic stability in Sprague-Dawley rat liver microsomes assessed as compound remaining at 1 uM after 15 mins; assay type: ADME; conditions: read-out: Stability
Procedure, shortened: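 Rat liver microsomes incubated with compound for 15 min. Stability expressed as percent of parent remaining.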

Rattus norvegicus [16] = species: Rattus norvegicus; assay: Toxicity in rat assessed as phospholipidosis; assay type: organism-based; conditions: in vivo
Rattus norvegicus [17] = assay: Ex vivo histamine H3 receptor occupancy in Sprague-Dawley rat striatum assessed as maximum plasma concentration required to cause >80% receptor occupancy at 10 mg/kg, sc; assay type: functional; procedure, shortened: as §3
[18] = Half life in human; assay type: ADME, organism-based; conditions: in vivo; procedure, shortened: as §2
[19] = Metabolic stability in human liver microsomes assessed as compound remaining at 1 uM after 15 mins; assay type: ADME; conditions: read-out: Stability
Procedure, shortened: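 Compound incubated with human liver microsomes for 15 min. Read-out is percent parent remaining.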

Chain of Voltage-gated inwardly rectifying potassium channel KCNH2 (Q12809 whole entry): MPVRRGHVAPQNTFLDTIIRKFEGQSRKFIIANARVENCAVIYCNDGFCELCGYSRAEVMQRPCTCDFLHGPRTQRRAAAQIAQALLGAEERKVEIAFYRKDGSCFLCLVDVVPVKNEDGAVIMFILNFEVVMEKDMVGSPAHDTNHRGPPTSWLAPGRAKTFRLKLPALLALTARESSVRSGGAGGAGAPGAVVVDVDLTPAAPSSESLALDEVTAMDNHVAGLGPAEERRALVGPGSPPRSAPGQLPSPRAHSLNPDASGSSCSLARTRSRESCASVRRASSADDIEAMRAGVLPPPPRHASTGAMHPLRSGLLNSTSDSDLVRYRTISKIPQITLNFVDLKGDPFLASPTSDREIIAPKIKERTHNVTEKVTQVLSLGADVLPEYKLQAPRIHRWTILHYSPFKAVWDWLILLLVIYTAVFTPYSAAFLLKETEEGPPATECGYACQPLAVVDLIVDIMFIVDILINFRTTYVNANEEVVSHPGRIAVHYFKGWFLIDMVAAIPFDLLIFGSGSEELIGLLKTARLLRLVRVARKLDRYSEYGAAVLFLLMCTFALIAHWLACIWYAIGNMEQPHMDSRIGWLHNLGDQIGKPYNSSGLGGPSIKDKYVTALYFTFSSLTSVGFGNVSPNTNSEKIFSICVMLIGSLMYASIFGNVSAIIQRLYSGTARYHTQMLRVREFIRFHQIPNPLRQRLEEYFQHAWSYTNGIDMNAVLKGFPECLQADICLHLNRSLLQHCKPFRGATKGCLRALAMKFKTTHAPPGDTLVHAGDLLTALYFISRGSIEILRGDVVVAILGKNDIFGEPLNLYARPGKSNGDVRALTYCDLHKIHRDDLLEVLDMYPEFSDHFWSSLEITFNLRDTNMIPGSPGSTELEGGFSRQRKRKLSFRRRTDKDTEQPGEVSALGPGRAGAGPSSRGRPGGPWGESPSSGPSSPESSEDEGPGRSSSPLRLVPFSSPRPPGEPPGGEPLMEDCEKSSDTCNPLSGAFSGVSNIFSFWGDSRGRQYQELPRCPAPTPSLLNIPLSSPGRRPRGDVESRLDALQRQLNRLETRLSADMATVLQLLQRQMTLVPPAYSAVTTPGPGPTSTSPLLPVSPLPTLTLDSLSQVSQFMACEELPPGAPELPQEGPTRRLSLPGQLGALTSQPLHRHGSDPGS

In the case of `CC(C)N1CCN(C(=O)c2ccc(CN3CCCCC3)cc2)CC1`, the IC50 [1] is reported as greater than 30 µM, the bioavailability [2] is reported as 52% and the Activity [3] is reported as “Not Active”. The Papp B→A at 10 µM [4] was 148 nm/s, the concentration at 1 h [5] was 0.48 µM and the Vd [6] was 39.4 L/kg. For the same molecule, the half-life [7] was 20 h, the Occ (Rattus norvegicus [8]) was 90% and the clearance [9] was 1.57 L/h/kg. It also gave a Papp A→B at 1 h, 10 µM [10] of 124 nm/s.
With `O=C(c1ccc(CN2CCC(F)CC2)cc1)N1CCN(C2CCC2)CC1` the IC50 [1] was greater than 10 µM, the bioavailability [2] was 31% and the Vd [6] was 20.3 L/kg. For the same molecule, the half-life [7] was 2.1 h and the clearance [9] was 6.8 L/h/kg.
In the case of `Cl.O=C(c1ccc(CN2CCOCC2)cc1)N1CCN(C2CC2)CC1`, the IC50 [1] is reported as greater than 10 µM, the Activity (Rattus norvegicus [11]) is reported as “Non-toxic” and the bioavailability [2] is reported as 112%. The Tmax [12] was 0.5 h, the “inhibition (INH)” value [13] was “Not Active” and the Activity [3] was “Not Active”. The Papp B→A at 10 µM [4] was 378 nm/s, the concentration at 1 h [5] was 2.54 µM and the Occ (Rattus norvegicus [14]) was greater than 80%. The Activity (Homo sapiens) was 200 ng/mL, the Activity (Canis familiaris) was “Non-toxic” and the remaining at 0.25 h, 1 µM [15] was 44.1%. For the same molecule, the Vd [6] was 1.7 L/kg, the half-life [7] was 0.9 h and the Activity (Rattus norvegicus [16]) was “Non-toxic”. The Activity (Rattus norvegicus [17]) was 1933 ng/mL, the half-life [18] was 13.9 h and the Occ (Rattus norvegicus [8]) was 58%. The clearance [9] was 1.3 L/h/kg, the Papp A→B at 1 h, 10 µM [10] was 1080 nm/s and the remaining at 0.25 h, 1 µM [19] was 96.1%.
